Experimental data: ChEMBL document CHEMBL1130049, “Synthesis and oral efficacy of a 4-(butylethylamino)pyrrolo[2,3-d]pyrimidine: a centrally active corticotropin-releasing factor1 receptor antagonist” (J Med Chem, 1997)

Legend:
[1] = organism: Rattus norvegicus; assay: Volume of distribution in steady state in rat; format: ADME, organism-based; settings: in vivo
Procedure, shortened: (§1)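 Male Sprague-Dawley rats (300–350 g) had jugular cannulae placed under pentobarbital the day before dosing. Groups of n = 4 got 5 mg/kg iv bolus (DMSO/emulphor/saline 5:5:90) or 10 mg/kg po (DMSO/emulphor/water 5:5:90). Serial plasma was taken to 24 h (iv) or 8 h (po) and assayed by HPLC-UV at 300 nm. AUC was by linear trapezoid, CL = dose/AUC, Vdss = CL×MRT, and F from dose-normalised po/iv AUC.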

[2] = organism: Rattus norvegicus; assay: Half life in rat; format: ADME, organism-based; settings: in vivo; procedure, shortened: as §1
[3] = target: T1, Corticotropin-releasing factor receptor 1 (Rattus norvegicus, UniProt P35353); assay: Inhibition of binding of 70 pM [125I]-Try0-o-Corticotropin-releasing Factor (CFR) to Corticotropin releasing hormone receptor 1 in Rat brain membrane; format: cell membranes
T1 sequence (P35353 whole entry): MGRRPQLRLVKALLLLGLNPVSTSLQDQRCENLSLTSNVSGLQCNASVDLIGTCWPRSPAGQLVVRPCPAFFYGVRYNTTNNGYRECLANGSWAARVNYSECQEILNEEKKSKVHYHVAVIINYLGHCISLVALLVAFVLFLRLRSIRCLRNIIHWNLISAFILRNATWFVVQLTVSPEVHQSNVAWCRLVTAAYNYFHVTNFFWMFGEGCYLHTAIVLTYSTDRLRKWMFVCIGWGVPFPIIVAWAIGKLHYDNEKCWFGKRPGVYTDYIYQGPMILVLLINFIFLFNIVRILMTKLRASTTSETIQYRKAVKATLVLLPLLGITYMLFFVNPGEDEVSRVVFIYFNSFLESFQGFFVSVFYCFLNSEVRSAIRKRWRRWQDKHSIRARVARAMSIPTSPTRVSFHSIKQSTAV

[4] = Maximal plasma concentration in rat; format: ADME, organism-based; procedure, shortened: as §1
[5] = Plasma clearance in rat; format: ADME, organism-based; procedure, shortened: as §1
[6] = Oral bioavailability in rat; format: ADME, organism-based; settings: in vivo, read-out: Bioavailabiility; procedure, shortened: as §1
[7] = target: Corticotropin-releasing factor receptor 2 (Rattus norvegicus, UniProt P47866); assay: Inhibition of binding of [125I]-Tyr0-sauvagine to Corticotropin releasing hormone receptor 2 (CRF2)
Corticotropin-releasing factor receptor 2, sequence (P47866 whole entry): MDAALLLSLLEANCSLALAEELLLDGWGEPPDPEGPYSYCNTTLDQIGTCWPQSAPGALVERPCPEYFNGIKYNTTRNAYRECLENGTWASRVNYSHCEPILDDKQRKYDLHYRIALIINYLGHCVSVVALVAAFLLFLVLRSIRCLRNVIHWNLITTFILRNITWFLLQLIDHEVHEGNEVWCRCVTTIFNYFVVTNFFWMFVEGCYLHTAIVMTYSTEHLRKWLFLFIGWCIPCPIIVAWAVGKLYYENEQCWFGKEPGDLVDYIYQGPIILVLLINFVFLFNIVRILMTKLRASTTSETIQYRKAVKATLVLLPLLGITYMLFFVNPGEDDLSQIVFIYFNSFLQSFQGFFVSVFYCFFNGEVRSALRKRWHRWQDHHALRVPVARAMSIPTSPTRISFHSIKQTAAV

`CCCCN(CC)c1nc(C)nc2c1c(C)cn2-c1c(C)cc(C)cc1C` [CP-154526] showed a Vdss [1] of 6.7 L/kg, a T1/2 [2] of 1.5 h and an IC50 [3] of 5.5 nM. It also gave a Cmax [4] of 367 ng/mL, a clearance [5] of 82 mL/min/kg and a bioavailability [6] of 37%. For the same molecule, the Ki [7] was greater than 10000 nM.
